This is one part of a sample in which hits are shown more often than they occur.
AP ELISA ortho: alternative complement pathway inhibitors, primary screen, biochemical, ELISA, human serum, orthogonally pooled compounds | 0.08% of 62,000 active | AID 1235, 2008 | LPS-coated ELISA, C3 deposition; tested in compound mixtures | inhibition, % at 5 µM;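 active means inhibition above 30% in each of the two pooled mixtures holding the compound, so the lower value exceeds 30%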;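 further: 0% = serum in Mg-EGTA without compound and 100% = EDTA serum blank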
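Medium: diluted human serum in Mg2+-EGTA GVB++. Assay system: human serum complement alternative pathway, C3 deposition onto LPS. Also added: Plate-bound LPS. Technique: Anti-C3 ELISA, OD 450 nm. Measure: percent inhibition. Incubation: 1 h at 37 °C. Dosing: 5 µM each compound, pools of ten, 50 µM per pool.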
D1 allo mod: D1 CRE-luciferase signal change, two-sided – cell-based, HEK293 D1, dopamine EC30, D1 allosteric modulator project, primary screen | dopamine EC30 potentiation; actives deviate in either direction | D(1A) dopamine receptor (Homo sapiens), P21728 | 5.9% of 58,000 active | B-score at 10 µM | AID 641, 2007;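 active means luminescence count or its row- and column-corrected plate score outside the 99.7% band of the plate's sample wells, on either side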
Target sequence (P21728 whole entry, looked up): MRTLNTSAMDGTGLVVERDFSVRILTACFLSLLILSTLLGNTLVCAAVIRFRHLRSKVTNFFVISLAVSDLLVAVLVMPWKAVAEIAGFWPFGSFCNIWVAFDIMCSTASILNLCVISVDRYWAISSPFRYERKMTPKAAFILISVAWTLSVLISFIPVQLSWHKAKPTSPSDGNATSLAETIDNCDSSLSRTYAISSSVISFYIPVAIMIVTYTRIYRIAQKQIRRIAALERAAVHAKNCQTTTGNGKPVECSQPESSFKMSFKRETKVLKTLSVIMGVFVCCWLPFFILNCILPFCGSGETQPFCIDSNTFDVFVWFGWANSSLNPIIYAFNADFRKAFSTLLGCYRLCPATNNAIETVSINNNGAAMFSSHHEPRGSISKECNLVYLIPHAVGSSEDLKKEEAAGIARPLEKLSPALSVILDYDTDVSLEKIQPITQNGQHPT
HEK293 NFkB inh: inhibitors of PMA/ionomycin-induced NF-kB reporter, primary screen, antigen receptor NF-kB inhibitor project, cell-based, HEK-293 luciferase reporter, luminescence; 0.21% of 62,000 active; HEK-293 NF-kB luciferase reporter; inhibition, % at 3 µM;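 active means inhibition above the mean of all tested compounds plus 3 SD, cut at about 40% in these data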;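 further: 0% = stimulated DMSO wells and 100% = 10 µM reference inhibitor 5653914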
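System: NF-kB luciferase reporter HEK-293 cells | Replication: Single test | Control set: DMSO vs reference inhibitor | Evaluation: % inhibition | Schedule: 1 h pretreatment, 16 h stimulation, 37 °C | Probe or stimulus: PMA with ionomycin | Compound dosing: One dose, 3 µM | Detection: Luciferase luminescence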
DAT uptake mod: changed hDAT dopamine uptake under cocaine IC80, either direction, primary screen, cocaine antagonist project, cell-based, LLC-PK1 hDAT, [14C]-dopamine uptake, MLSMR; LLC-PK1 hDAT cells, [14C]-dopamine uptake with cocaine IC80; actives deviate in either direction; Sodium-dependent dopamine transporter (Homo sapiens), Q01959; B-score at 10 µM; 1.3% of 110,000 active; AID 449768, 2010;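 active means Z score or B-score, a plate-position-corrected score, falls beyond the plate's 99.7% confidence bounds, in either direction; inactive means both scores lie inside the 99.7% bounds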;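 further: scored against the spread of the other compound wells on the same plate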
Ec RNAP inh: E. coli RNAP inhibitors, biochemical. E. coli RNA polymerase, fluorescence transcription assay. inhibition, %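 (tested at 10 µM)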. 0.2% of 62,000 active. AID 559, 2006; in the data active means inhibition above about 20%;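 further: 0% = enzyme without compound and 100% = no enzyme blank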
* hit, by the source's call; / = not tested or not shown.

SMILES	AP ELISA ortho	D1 allo mod	HEK293 NFkB inh	DAT uptake mod	Ec RNAP inh
COc1cc(Cl)c(C)cc1NC(=O)COC(=O)c1cnc(C)cn1	-1.9	1.17	2.8	-0.931	-10.3
CNC(=O)c1ccccc1NC(=O)c1cccc(S(=O)(=O)N2CCC(C)CC2)c1	-10.9	-3.73*	-6.5	0.129	10.1
COc1cc(/C=N/NC(=O)CCc2c(C)n[nH]c2C)ccc1O	/	/	/	-9.44*	/
O=C(Cc1csc(N2CCOCC2)n1)N/N=C/c1ccc(F)cc1	/	/	/	-0.569	/
CNC(=O)CCc1nc(-c2ccc(C(C)(C)C)cc2)no1	18.3	/	69.8*	-0.404	6.3
COC(=O)CCC(=O)OC1(C)C(=O)C=C2C=C(C3CC3)N(Cc3ccccc3)C=C2C1=O (stereo unspecified)	/	/	/	-2.31*	/
CCOC(=O)c1[nH]c2c(c1C)C(=O)CC(c1ccco1)C2 (stereo unspecified)	6.7	-0.787	41.3*	-1.46	4.2
Cc1nc2sc3c(c2c(=O)o1)CCCC3	1.0	-0.148	0.4	-1.16	6.8
O=C(O)Cn1c(-c2cscn2)nc2ccccc21	21.5	-0.121	0.9	-0.0984	2.1
COc1ccccc1NC(=O)CN1CCN(CC(=O)Nc2ccc3c(c2)OCCO3)CC1	-2.1	0.0588	-6.8	3.14*	-4.8
COCCn1c(C)cc(C(=O)COC(=O)C23CC4CC(CC(O)(C4)C2)C3)c1C	9.2	-4.62*	-26.0	-0.0379	2.5
Cc1nnc(NC(=O)CCC(=O)NCc2cccs2)s1	/	/	/	-0.569	/
O=C(NCCCN1CCc2ccccc2C1)Nc1ccc(Cl)cc1	/	/	/	-2.52*	/
O=C(CN1CCCN(Cc2ccc(F)cc2Cl)C1=O)NCc1ccccc1	17.2	0.653	10.0	2.63*	2.3
CCOc1ccc(-c2nnc3n2N=C(c2ccc(OC)cc2)CS3)cc1	-1.7	/	8.5	-0.121	8.2
CCCCOc1ccc(NC(=O)C2CC=CCC2C(=O)O)cc1 (stereo unspecified)	-4.8	-2.64*	-9.6	-0.938	9.2
Cc1cc(C)nc(SCc2nnc(SCC(=O)Nc3nc(-c4ccccc4)cs3)n2C)n1	/	/	/	-0.521	/
CCSc1c(-c2ccccc2)nc2c(C)cccc2c1C(=O)O	/	/	/	0.802	/
Cc1ccc(-c2nc3cc(NC(=O)C(C)C)ccc3o2)cc1	5.6	-2.42*	-77.8	-0.143	9.0
CC(C)(C)OC(=O)NCCCC1=CC2=CC(=O)C(C)(O)C(=O)C2=CO1 (stereo unspecified)	/	/	/	-1.05	/
O=c1cc(Nc2ccc3c(c2)OCO3)[nH]c(=O)n1-c1ccc(Br)cc1	18.5	-7.65*	17.9	0.0526	4.6
O=C(Nc1ccc2c(c1)OCCO2)c1cccnc1	18.6	-3.22*	1.2	0.0181	10.1
CCc1ccc(C2CC(c3ccc(C)cc3)n3nc(N)nc3N2)cc1 (stereo unspecified)	5.1	/	7.4	/	4.6
CCCCCCCCn1c(N2CCN(c3cccc(Cl)c3)CC2)nc2c1c(=O)[nH]c(=O)n2C	/	/	/	1.22	/
CCCc1nnc(SCC(=O)N2CCCC(C)C2)n1CC1CCCO1 (stereo unspecified)	/	/	/	1.36	/
SMILES	AP ELISA ortho	D1 allo mod	HEK293 NFkB inh	DAT uptake mod	Ec RNAP inh
CCOC(=O)c1c(NC(=O)CCN2CCOCC2)sc2c1CC(C)(C)OC2	/	2.02	/	2.83*	6.2
COc1ccc(NC(=O)c2cc(-c3ccc(C)o3)nc3ccccc23)cc1OC	6.0	-4.71*	7.9	-0.0764	4.3
CC(C)n1c(SCC(=O)Nc2ccccc2N2CCOCC2)nc2c1c(=O)n(C)c(=O)n2C	/	/	/	-0.932	/
Cc1ccc(C)c(NS(=O)(=O)c2cc(C(=O)Nc3ccccc3-c3ccccc3)ccc2Cl)c1	/	/	/	0.47	/
CCOC(=O)C1=C(C)NC(=O)C1CC(=O)Nc1ccccc1 (stereo unspecified)	/	/	/	-0.708	5.7
C=CCN1C=CC(=C/C=C(/C#N)C(=O)OCC)C=C1	/	/	/	-2.6*	/
Cc1ccc(C)n1-c1ccc(-c2nnc3n2CCCCC3)s1	12.8	-1.96	9.3	0.865	-0.1
COc1cc(C2=NOC(C(=O)NCc3ccc(F)cc3)C2)cc(OC)c1OC (stereo unspecified)	16.4	3.83	29.8	/	1.2
C#Cc1ccc([C@H]2C=C(C(=O)NCc3nc4ccccc4[nH]3)O[C@@H](OCC)[C@@H]2CCCO)cc1	/	/	/	4.18*	/
Cc1nn(CC(=O)NCc2cccnc2)c(=O)c2ccccc12	21.5	-0.626	-1.3	1.13	-0.3
COC(=O)c1nn(-c2cccc(C(F)(F)F)c2)c(=O)cc1Sc1ccccn1	/	/	/	0.0759	/
COc1cc2c(cc1OC)C(c1ccc(N(C)C)cc1)CC(=O)N2 (stereo unspecified)	1.9	0.661	18.2	0.348	5.6
CCCCCOP(=O)(OCCCCC)C1(NS(=O)(=O)c2ccccc2)C=CC(=O)c2ccccc21 (stereo unspecified)	/	/	/	-0.113	/
c1ccc(-c2ccc(C3=Nn4c(Cn5nnc6ccccc65)nnc4SC3)cc2)cc1	/	/	/	0.284	/
CC(=O)N1CCc2cc(S(=O)(=O)NC(CC(C)C)C(=O)Nc3cc(C)ccn3)ccc21 (stereo unspecified)	-9.6	-3.98*	20.3	-0.726	7.8
CN1CCN(S(=O)(=O)c2ccc(Sc3nnc(-c4cccs4)n3-c3ccccc3)nc2)CC1	3.5	-4.06*	9.2	0.541	9.1
O=c1c2ccccc2cnn1-c1nc2ccccc2s1	6.9	-4.46*	77.0*	/	1.8
Cc1ccc(CCNC(=O)C2CC(c3ccc(C(F)(F)F)cc3)=NO2)cc1 (stereo unspecified)	/	/	/	1.04	/
CCCn1nnc(NC(=O)COc2cc(C)ccc2C(C)C)n1	12.4	-0.00119	2.3	-8.89*	4.4
Cc1ccccc1Nc1nc(-c2sc(NC(=O)c3ccc([N+](=O)[O-])cc3)nc2C)cs1	/	/	/	0.805	/
CN1/C(=C\C(=O)c2cccs2)Sc2ccccc21	-2.8	-4.76*	5.2	0.0837	5.2
O=C(c1ccc(F)cc1)N1CCCCC(Sc2nnnn2-c2ccccc2)C1=O (stereo unspecified)	/	/	/	0.0869	/
CCOC(=O)c1oc2ccccc2c1CN1CCN(c2ccccc2)CC1	11.1	-0.319	-0.6	-0.744	10.2
COC(=O)c1cc(NC(=O)C2CC=CCC2C(=O)O)cc(C(=O)OC)c1 (stereo unspecified)	10.6	0.454	10.8	-0.247	6.2
Cc1ccc(NC(=O)c2cc(-c3cccc(O)c3)on2)cc1C	13.5	-0.499	-8.6	-0.162	8.4
Cc1ccc(OCC(=O)Nc2nnn(C)n2)c(C)c1	-12.1	-1.98	4.5	-2.56*	6.1
COC(=O)CNc1c(-c2ccccn2)nc2ccc(Br)cn12	0.0	-1.71	-28.0	-7.16*	5.9
Cc1oc(-c2ccccc2F)nc1CS(=O)CC(=O)NCc1cccs1 (stereo unspecified)	40.4*	0.539	13.5	0.553	2.0

High-throughput results as filed in PubChem BioAssay.
